The source made the active and inactive calls. The calls are words filed in the database; no cut-off is given here.
What was measured:
[1] = system: MDA-MB-231; test: Cytotoxicity against human MDA-MB-231 cells assessed as decrease in cell viability after 48 hrs by MTS assay; assay type: functional; conditions: MDA-MB-231, 48 h
Outline: (§1)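 Cells grown at 37 °C, 5% CO2, with 10% FBS and penicillin/streptomycin: MDA-MB-231, JIMT1 and DU145 in DMEM, PC3 in F12K, BT474 in Hybricare, MiaPaCa2 in DMEM plus 2.5% horse serum. Cells (7500–9000/well) were plated for 24 h, then exposed to 0–20 µM for 48 h. MTS was added for 1–4 h and OD490 read, blank-subtracted, relative to vehicle. CC50 was read from plots; mean ± SD, six independent determinations.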

[2] = system: MIA PaCa-2; test: Cytotoxicity against human MIAPaCa2 cells assessed as decrease in cell viability after 48 hrs by MTS assay; assay type: functional; conditions: MIA PaCa-2, 48 h; outline: as §1
[3] = system: PC-3; test: Cytotoxicity against human PC3 cells assessed as decrease in cell viability after 48 hrs by MTS assay; assay type: functional; conditions: PC-3, 48 h; outline: as §1
[4] = system: DU-145; test: Cytotoxicity against human DU145 cells assessed as decrease in cell viability after 48 hrs by MTS assay; assay type: functional; conditions: DU-145, 48 h; outline: as §1
[5] = system: JIMT-1; test: Cytotoxicity against human JIMT1 cells assessed as decrease in cell viability after 48 hrs by MTS assay; assay type: functional; conditions: JIMT-1, 48 h; outline: as §1
[6] = system: BT-474; test: Cytotoxicity against human BT474 cells assessed as decrease in cell viability after 48 hrs by MTS assay; assay type: functional; conditions: BT-474, 48 h; outline: as §1
[7] = system: BT-474; test: Cytotoxicity against human BT474 cancer stem cell spheroids assessed as decrease in cell viability up to 20 uM after 3 days by MTS assay
[8] = system: BT-474; test: Induction of disintegration of human BT474 cancer stem cell spheroids at 20 uM after 3 days by microscopic method; assay type: functional, cell-based
Outline: (§2)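 BT474 stem-cell spheroids (ALDH1-sorted, formed over 6 days in Mammocult on ultra-low adhesion plates) exposed to 0, 7.5 or 20 µM for 3 days. Integrity was judged by light microscopy at ×10 against untreated spheroid wells.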

[9] = system: BT-474; test: Induction of disintegration of human BT474 cancer stem cell spheroids at 7.5 uM after 3 days by microscopic method; assay type: functional, cell-based; outline: as §2
[10] = system: JIMT-1; test: Cytotoxicity against human JIMT1 cells assessed as decrease in cell viability at 2 to 8 uM in presence of pan-caspase inhibitor Q-VD-OPh after 48 hrs by MTS assay; assay type: functional, cell-based
Outline: (§3)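 DU145 or JIMT1 cells seeded for 24 h, then given 40 µM pan-caspase inhibitor along with varying compound concentrations. Incubation continued 48 h, then MTS (20% v/v) for 1–4 h, OD490 read. Values are blank-subtracted and relative to vehicle controls; mean ± SD.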

[11] = system: DU-145; test: Cytotoxicity against human DU145 cells assessed as decrease in cell viability at 2 to 8 uM in presence of pan-caspase inhibitor Q-VD-OPh after 48 hrs by MTS assay; assay type: functional, cell-based; outline: as §3
[12] = system: BT-474; test: Cytotoxicity against human BT474 cancer stem cell spheroids assessed as cell viability at 20 uM after 3 days by MTS assay relative to control; conditions: BT-474, 72 h
[13] = system: BT-474; test: Cytotoxicity against human BT474 cancer stem cell spheroids assessed as decrease in cell viability at 2 to 10 uM after 3 days by MTS assay

Structure (SMILES)	CC50 [1]	CC50 [2]	CC50 [3]	CC50 [4]	CC50 [5]	CC50 [6]	Activity [7]	Activity [8]	Activity [9]	Activity [10]	Activity [11]	viability at 20 µM [12]	Activity [13]
O=C(O)CCCc1ccc(N(CCCl)CCCl)cc1 [CHLORAMBUCIL]	> 150 µM	> 150 µM	> 150 µM	> 150 µM	> 150 µM	> 150 µM	–	–	–	–	–	–	–
CCCCCCCCCCCCCCN [TETRADECYLAMINE]	–	18 µM	24 µM	16.5 µM	27 µM	–	inactive	inactive	inactive	–	–	–	–
COc1cccc2c1C(=O)c1c(O)c3c(c(O)c1C2=O)C[C@@](O)(C(=O)CO)C[C@@H]3O[C@H]1C[C@H](N)[C@H](O)[C@H](C)O1	–	–	–	–	–	–	Active	–	inactive	inactive	inactive	–	–
CCCCCCCCCCCCCCCCOC[C@H](CO[C@@H]1O[C@H](CN)[C@@H](O)[C@H](O)[C@H]1NCCCN)OC	17.5 µM	14.5 µM	14.5 µM	18.5 µM	12.5 µM	> 20 µM	–	inactive	Active	–	–	0%	–
CCCCCCCCCCCCCCCCOC[C@@H](COC1O[C@H](CN)[C@@H](O)[C@H](O)[C@H]1N)OC (some centres undefined)	–	–	–	–	–	–	–	–	–	–	–	–	Active
CCCCCCCCCCCCCCCCOC[C@H](CO[C@@H]1O[C@H](CO)[C@@H](O)[C@H](O)[C@H]1N)OC	7.1 µM	9 µM	13.5 µM	10 µM	9 µM	8 µM	–	–	–	–	–	–	Active

— ChEMBL document CHEMBL4052815, “Amphiphilic Modulation of Glycosylated Antitumor Ether Lipids Results in a Potent Triamino Scaffold against Epithelial Cancer Cell Lines and BT474 Cancer Stem Cells” (J Med Chem, 2017)
